Columns and labels:
[1] = biological target: T1, COX2 (Homo sapiens, UniProt P35354); assay: Inhibition of recombinant human N-terminal His-tagged COX2 expressed in baculovirus infected Sf21 insect cells assessed as decrease in PGE2 release at 1 uM using arachidonic acid as substrate preincubated for 15 mins followed by arachidonic acid addition measured after 5 mins relative to control; conditions: probe arachidonic acid
T1 sequence (P35354 whole entry): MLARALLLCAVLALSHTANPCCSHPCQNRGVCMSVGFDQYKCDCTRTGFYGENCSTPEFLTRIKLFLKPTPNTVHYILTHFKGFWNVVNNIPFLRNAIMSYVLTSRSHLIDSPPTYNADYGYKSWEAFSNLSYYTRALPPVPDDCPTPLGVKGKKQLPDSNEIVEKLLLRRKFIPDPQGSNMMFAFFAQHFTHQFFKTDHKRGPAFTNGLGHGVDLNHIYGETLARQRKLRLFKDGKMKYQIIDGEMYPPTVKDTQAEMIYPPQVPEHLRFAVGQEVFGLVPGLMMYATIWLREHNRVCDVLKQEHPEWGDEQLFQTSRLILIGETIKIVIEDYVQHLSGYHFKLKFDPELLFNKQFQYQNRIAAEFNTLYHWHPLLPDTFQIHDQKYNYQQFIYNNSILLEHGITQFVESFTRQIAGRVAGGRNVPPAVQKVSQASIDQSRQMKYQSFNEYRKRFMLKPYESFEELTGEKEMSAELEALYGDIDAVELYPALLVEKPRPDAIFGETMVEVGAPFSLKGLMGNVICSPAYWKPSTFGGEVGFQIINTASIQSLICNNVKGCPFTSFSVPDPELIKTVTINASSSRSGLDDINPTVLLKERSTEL

[2] = biological target: T1, COX2; assay: Inhibition of recombinant human N-terminal His-tagged COX2 expressed in baculovirus infected Sf21 insect cells assessed as decrease in PGE2 release at 10 uM using arachidonic acid as substrate preincubated for 15 mins followed by arachidonic acid addition measured after 5 mins relative to control; conditions: probe arachidonic acid
[3] = test system: Cavia porcellus; assay: Analgesic activity in Dunkin Hartley guinea pig hyperalgesia pain model assessed as inhibition of LPS-induced thermal hyperalgesia at 200 mg/kg, po qd administered 4 hrs prior to LPS stimulation measured after 4.5 hrs by plantar test relative to control; type: functional
In short: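 LPS was injected into the guinea pig plantar to induce thermal hyperalgesia, and compound was given orally. Response is expressed as % hyperalgesia, with a saline-injected naive group as 0% and the vehicle-treated LPS group as 100%. Values are mean ± SEM, n = 8 per dose group.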

[4] = Plasma concentration in Dunkin Hartley guinea pig model of LPS-induced thermal hyperalgesia pain at 200 mg/kg, po qd measured 7 hrs post dose by LC/MS/MS analysis; type: ADME, organism-based, Cavia porcellus
In short: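 In the guinea pig LPS thermal hyperalgesia model, plasma and CSF drug levels were measured at the pharmacodynamic time point after oral dosing. Concentrations are means of n = 8 animals per dose group.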

CC1(C)Oc2cc(-c3cccc(OC(F)(F)F)c3)ccc2-c2[nH]c(-c3c(F)cccc3Cl)nc21
inhibition at 5 min, 1 µM [1]: 2.37% | inhibition at 5 min, 10 µM [2]: 24.2% | inhibition in vivo at 200 mg/kg [3]: 38% | concentration at 7 h [4]: 7.5 to 7.54 µM
